The text below walks through data of paper PMC3901018 (Chemical communications (Cambridge, England), 2014).

In assay [1] the test system is F21T (human telomeric 21-mer) G4. Kind of assay: FRET G4 stabilisation. Format: binding. As to conditions: ΔTm at 1 µM; triplicate, Esd ± 0.5 °C. Put shortly: (§1)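 96-well FRET melting assay using dual-labelled oligonucleotides: human telomeric 21-mer F21T and c-KIT2 G4s, plus T-loop duplex DNA. Test compound at 1 µM. Tm shift obtained by curve fitting to the melting data, from triplicate measurements, Esd ± 0.5 °C. n/a marks unsuccessful curve fitting.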

Another assay deals with c-KIT2 G4. Kind of assay: FRET G4 stabilisation. Format: binding. As to conditions: ΔTm at 1 µM; triplicate, Esd ± 0.5 °C. An outline of the steps:
as §1

In another assay the test system is HSP90A promoter G4. Kind of assay: FRET G4 stabilisation. Format: binding. As to conditions: ΔTm at 1 µM; triplicate, Esd ± 0.5 °C.
A further assay concerns HSP90B promoter G4. Kind of assay: FRET G4 stabilisation. Type of assay: binding. The conditions noted are these: ΔTm at 1 µM; triplicate, Esd ± 0.5 °C.
The test system of assay [2] is AR (androgen receptor promoter) G4. Kind of assay: FRET G4 stabilisation. Format: binding. The conditions noted are these: ΔTm at 1 µM; triplicate, Esd ± 0.5 °C.
For assay [3], the system named is duplex DNA sequence (T-loop). Kind of assay: FRET melting assay, duplex DNA control. Format: binding. As to conditions: ΔTm at 1 µM, Esd ± 0.5 °C. Put shortly: as §1
Assay [4] deals with F21T G4 versus calf thymus duplex DNA. Nature of the assay: Calf thymus DNA. Format: binding, human. As to conditions: 1 µM compound, calf thymus DNA competitor. Put shortly:
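Competition version of the FRET melting assay. Dual-labelled F21T G4 is challenged with unlabelled calf thymus duplex DNA added at high duplex:G4 ratios. Test compound at 1 µM. Read-out is % retention of the F21T Tm shift.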

Another assay has as its system A549 (lung cancer). Kind of assay: 96 hr SRB assay, A549. Type of assay: cell-based. The conditions noted are these: Homo sapiens, A549, 96 h, read-out: IC50, A549. (The SRB assay estimates cell density from bound dye.)
The test system of another assay is MCF7 (breast cancer). Kind of assay: 96 hr SRB assay, MCF7. Type of assay: cell-based. As to conditions: Homo sapiens, MCF7, 96 h, read-out: IC50, MCF7.
Assay [5] relates to ALT (transformed WI38 lung fibroblast cells). Kind of assay: 96 hr SRB assay, ALT. Format: cell-based. The conditions noted are these: Homo sapiens, WI-38, 96 h, read-out: IC50, ALT.
Assay [6] relates to Mia-PaCa2 (pancreatic cancer). Nature of the assay: 96 hr SRB assay, Mia-PaCa2. Type of assay: cell-based. The conditions noted are these: Homo sapiens, MIA PaCa-2, 96 h, read-out: IC50, Mia-PaCa2.
The test system of assay [7] is Panc1 (pancreatic cancer). Kind of assay: 96 hr SRB assay, Panc1. Format: cell-based. The conditions noted are these: Homo sapiens, PANC-1, 96 h, read-out: IC50, Panc1.
A further assay relates to RCC4 (renal cancer). Kind of assay: 96 hr SRB assay, RCC4. As to conditions: Homo sapiens, RCC4, 96 h, read-out: IC50, RCC4. Type of assay: cell-based.
A further assay concerns 786-O (renal cancer). Nature of the assay: 96 hr SRB assay, 786-O. Format: cell-based. The conditions noted are these: Homo sapiens, 786-0, 96 h, read-out: IC50, 786-O.
Assay [8] deals with WI38 (non-transformed lung fibroblast cells). Kind of assay: 96 hr SRB assay, WI38. As to conditions: Homo sapiens, WI-38, 96 h, read-out: IC50, WI38. Type of assay: cell-based.

Structures are written as SMILES. pIC50: −log10 of the molar value.

`CN1CCN(CCCNc2cc3c4c(c(NCCCN5CCN(C)CC5)cc5c4c2C(=O)N(CCCN2CCOCC2)C5=O)C(=O)N(CCCN2CCOCC2)C3=O)CC1` [Compound 8, 4,9-bis((3-(4-methyl-piperazin-1-yl)propyl)amino)-2,7-bis(3-morpholinopropyl) benzo-[lmn] [3,8] phenanthroline-1,3,6,8(2H,7H)-tetraone]: in [1], the “FRET G4 stabilization ΔTm, F21T” value stood at 26.6 °C. Further, the “FRET G4 stabilization ΔTm, c-KIT2” value with c-KIT2 G4 was 22.0 °C. Further, the “FRET G4 stabilization ΔTm, HSP-90A” value in the assay on HSP90A promoter G4 is 33.1 °C. In addition, in the assay with HSP90B promoter G4, the “FRET G4 stabilization ΔTm, HSP-90B” value was 28.6 °C. Also, the “FRET G4 stabilization ΔTm, AR” value in assay [2] turned out to be 15.9 °C. The “FRET ΔTm, T-loop duplex” value in assay [3] came to 4.9 °C. For the same molecule, in [4] (G4:CT 1:1), the “% retention of the F21T ΔTm, G4:CT 1:1” value amounted to 100%. In addition, in assay [4] (G4:CT 1:10), the “% retention of the F21T ΔTm, G4:CT 1:10” value was 100%. In addition, in [4] (G4:CT 1:300), the “% retention of the F21T ΔTm, G4:CT 1:300” value is reported as 27.2%. The pIC50 (as a rule, the IC50 on a negative log10 scale, so that one unit is a factor of ten) with A549 (lung cancer) was 7.72; with MCF7 (breast cancer), 7.15; in assay [5] it was 7.20; in [6], 7.96; in assay [7], 8.52; with RCC4 (renal cancer), 6.25. Also, the pIC50 was 6.49 in the assay with 786-O (renal cancer) and 6.64 in assay [8].
